Laboratory results: the array DNA melting data of Ke et al. (doi:10.1101/2024.01.08.574731)

Legend:
[1] = folding enthalpy; higher = less favourable; fluorescence melt of hairpins on a sequencing array, two-state fit; conditions: sodium 0.088 M
How it was run: (§1)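 With Cy3 and quencher oligos annealed, library hairpins on a sequenced MiSeq flow cell were imaged for Cy3 fluorescence in 50 mM Na-HEPES pH 8.0, 25 mM NaCl, in 2.5 °C steps up to 60 °C. Melting temperature and folding enthalpy were derived from bootstrapped two-state fits of signals normalised to pre-quench Cy3 and to control constructs. Four replicates were combined by inverse variance, with fitted temperatures raised by 9.35 °C to match UV melts.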

[2] = melting temperature; fluorescence melt of hairpins on a sequencing array, two-state fit, raised by 9.35 °C to match UV melts; conditions: sodium 0.088 M
How it was run: as §1

| Sequence | folding enthalpy [1] [kcal/mol] | Tm [2] [°C] |
| --- | --- | --- |
| GTTTTTTCGAAAGAAAAC (((..(((....)))))) | -19.7 | 32.1 |
| TAACCGAAAGGTTA (((((....))))) | -15.2 | 56.7 |
| TAACTGAAAAGTTA (((((....))))) | -9.74 | 29.4 |
| TACATGAAAATGTA (((((....))))) | -12.7 | 32.1 |
| TCACTGAAAAGTGA (((((....))))) | -18.7 | 43.4 |
| TCAGAGAAATCTGA (((((....))))) | -9.32 | 27.6 |
| TCGATGAAAATCGA (((((....))))) | -19.5 | 47.4 |
| TCGGAGAAATCCGA (((((....))))) | -16.8 | 47.3 |
| TCGGTGAAAACCGA (((((....))))) | -17.7 | 53 |
| TCTAGGAAACTAGA (((((....))))) | -10.5 | 29.7 |
| TCTCCGAAAGGAGA (((((....))))) | -17.6 | 59.5 |
| TCTCTGAAAAGAGA (((((....))))) | -12.1 | 37.2 |
| TGACTGAAAAGTCA (((((....))))) | -23.2 | 46 |
| TGCAAGAAATTGCA (((((....))))) | -17.6 | 39.7 |
| TGCAGGAAACTGCA (((((....))))) | -19.6 | 51.8 |
| TGCATGAAAATGCA (((((....))))) | -19.8 | 52 |

| Sequence | folding enthalpy [1] [kcal/mol] | Tm [2] [°C] |
| --- | --- | --- |
| TGGAAGAAATTCCA (((((....))))) | -12.4 | 30.7 |
| TGGACGAAAGTCCA (((((....))))) | -19.4 | 67.5 |
| TGGGTGAAAACCCA (((((....))))) | -18.8 | 53.5 |
| TGTATGAAAATACA (((((....))))) | -11 | 34.5 |
| TGTCCGAAAGGACA (((((....))))) | -13.6 | 68.8 |
| TTACGGAAACGTAA (((((....))))) | -14.8 | 42.1 |
| TTACTGAAAAGTAA (((((....))))) | -8.68 | 26.7 |
| TTATCGAAAGATAA (((((....))))) | -14.7 | 36.5 |
| TTCACGAAAGTGAA (((((....))))) | -19.2 | 51 |
| TTCATGAAAATGAA (((((....))))) | -9.75 | 28.9 |
| TTCGGGAAACCGAA (((((....))))) | -18.8 | 46.7 |
| TTGAGGAAACTCAA (((((....))))) | -15.6 | 35.3 |
| TTGATGAAAATCAA (((((....))))) | -13.4 | 32.8 |
| TTGCAGAAATGCAA (((((....))))) | -20.8 | 42.3 |
| TTTTCGAAAGAAAA (((((....))))) | -15.1 | 37.8 |
